The text below walks through data of ChEMBL document CHEMBL1135654, “Antitumor agents. 1. Synthesis, biological evaluation, and molecular modeling of 5H-pyrido[3,2-a]phenoxazin-5-one, a compound with potent antiproliferative activity” (J Med Chem, 2002).

The IC50 is the midpoint of a concentration-inhibition curve. A word on the CC50: it is the concentration at which the toxic effect on the cells reaches its halfway point. High values mean lower toxicity to the cells, low ones greater toxicity to the cells.

For experiment [1], the system named is HeLa. Nature of the experiment: Compound concentration required to reduce the cell proliferation of cervix carcinoma Hela cells by 50%, using MTT method. It is filed as functional, cell-based. To be noted: Homo sapiens. The gist of the method: (§1)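 Solid-tumor cells in exponential growth seeded at 5 × 10^4 cells/mL in their own medium with 10% FCS, allowed to adhere 16 h, then serially diluted drug added (DMSO stock 200 µM diluted in medium). MTT viability read 4 days later, 37 °C, 5% CO2. IC50 by linear regression from % of untreated control growth. Three independent determinations.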
On the technique in general: Tetrazolium assays rely on reduction of a dye to a coloured formazan, in cell work by metabolically active cells.

The test system of experiment [2] is HEp-2. Nature of the experiment: Compound concentration required to reduce the cell proliferation of larynx carcinoma cells by 50%, using MTT method. The class given is functional, cell-based. To be noted: Homo sapiens. The gist of the method: as §1
The subject of experiment [3] is CCRF-CEM. Nature of the experiment: Compound concentration required to reduce the cell proliferation of human acute T-lymphoblastic leukemia CCRF-CEM cells by 50%, using MTT method. It is filed as functional, cell-based. The gist of the method:
(§2)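 Leukemia/lymphoma cells in exponential growth resuspended at 1 × 10^5 cells/mL in RPMI 1640 (10% FCS, antibiotics) with serial dilutions of drug (DMSO stock 200 µM diluted in medium). Viability by MTT after 96 h at 37 °C, 5% CO2. Growth expressed as % of untreated controls; IC50 by linear regression. Controls underwent ≥3 rounds of multiplication. Mean of three independent determinations.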

The subject of experiment [4] is CCRF-SB. Nature of the experiment: Compound concentration required to reduce the cell proliferation of human acute B-lymphoblastic leukemia CCRF-SB cells by 50%, using MTT method. It is filed as functional, cell-based. The gist of the method:
as §2

Experiment [5] deals with MT4. In words: Compound concentration required to reduce the cell proliferation of human CD4+T cells by 50%, using MTT method. The class given is functional, cell-based. The gist of the method:
as §2

Experiment [6] deals with CCRF-SB. In words: Compound concentration required to reduce the cell proliferation of human acute B-lymphoblastic leukemia CCRF-SB cells by 50%, using MTT method. The class given is functional, cell-based. The gist of the method:
as §2

Experiment [7] relates to HeLa. Nature of the experiment: Compound concentration required to reduce the cell proliferation of cervix carcinoma Hela cells by 50%, using MTT method. The class given is functional, cell-based. To be noted: Homo sapiens. The gist of the method: as §1
Experiment [8] concerns CCRF-CEM. In words: Compound concentration required to reduce the cell proliferation of human acute T-lymphoblastic leukemia CCRF-CEM cells by 50%, using MTT method. It is filed as functional, cell-based. The gist of the method:
as §2

Experiment [9] relates to MT4. In words: Compound concentration required to reduce the cell proliferation of human CD4+T cells by 50%, using MTT method. The class given is functional, cell-based. The gist of the method:
as §2

Experiment [10] deals with HEp-2. Nature of the experiment: Compound concentration required to reduce the cell proliferation of larynx carcinoma cells by 50%, using MTT method. The class given is functional, cell-based. To be noted: Homo sapiens. The gist of the method: as §1
The test system of the next experiment is MCF7. In words: Antitumor activity against human breast adenocarcinoma MCF-7 cells. It is filed as functional, cell-based. The gist of the method: as §1
The nature of experiment [11]: (§3) Cytotoxicity for Peripheral blood Lymphocytes. To be noted: Homo sapiens. It is filed as functional. The gist of the method:
(§4)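 Human PBL from HIV-negative donors, isolated on Ficoll-Hypaque. Resting cells (1 × 10^6/mL) exposed up to 3 days to serial drug dilutions, washed, PHA-stimulated 24 h, diluted to 1 × 10^5/mL with PHA and IL-2, viability read after 6 days at 37 °C. Alternatively, PBL stimulated with PHA (2.5 µg/mL) 24 h, then grown with PHA, IL-2 (50 U/mL) and drug, and viable cells counted at day 6. Mean ± SD, three experiments.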

Experiment [12] has as its system Panel leukemia (Carcinoma cell lines). In words: Cytotoxicity for lymphoblastoid cell lines. The class given is functional. To be noted: Homo sapiens.
Experiment [13] relates to HEp-2. In words: Antitumor activity against larynx carcinoma Hep-2 cells. It is filed as functional, cell-based. The following applies: Homo sapiens. The gist of the method: as §1
Another experiment has as its system SK-MEL-28. Nature of the experiment: Antitumor activity against human skin melanoma […] cells. It is filed as functional, cell-based. The gist of the method: as §1
Experiment [14] can be described thus: Effect on the proliferation Wild -type and Drug- resistant KB subclones passaged in the presence of vincristine 0.02 uM. The class given is functional, Homo sapiens. The gist of the method:
(§5)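 Cells seeded at 5 × 10^4 cells/mL, adhered 16 h, exposed to serial drug dilutions; MTT after 4 days. IC50 by linear regression versus untreated controls; mean ± SD of three independent determinations.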

Experiment [15] relates to WIL2-NS. In words: Anti tumor activity against human splenic B-lympho blastoid Wil2-NS cells. The class given is functional, cell-based. The gist of the method:
as §2

Experiment [16] can be described thus: Compound concentration required to reduce the cell proliferation of Wild type and Drug- resistant human nasopharyngeal carcinoma KB cells by 50%. The class given is functional, cell-based. The gist of the method: as §5
Experiment [17] relates to MT4. In words: Antitumor activity against human CD4+T cells expressing the TAT gene of HTLV-1 MT-4 cells. It is filed as functional, cell-based. The gist of the method: as §2
The test system of a further experiment is HepG2. Nature of the experiment: Antitumor activity against human hepatocellular carcinoma HepG2 cells. It is filed as functional, cell-based. The gist of the method:
as §1

A further experiment concerns SK-MES-1. In words: Antitumor activity against human lung squamous carcinoma SK-MES-1 cells. It is filed as functional, cell-based. The gist of the method: as §1
Experiment [18] can be described thus: as §3. It is filed as functional. To be noted: Homo sapiens. The gist of the method: as §4
The source holds these as a separate data set.

The subject of experiment [19] is HeLa. Nature of the experiment: Antitumor activity against cervix carcinoma Hela cells. It is filed as functional, cell-based. To be noted: Homo sapiens. The gist of the method: as §1
Experiment [20] has as its system MT4. In words: Antitumor activity against […] human acute T-lymphoblastic leukemia MT-4 cells. It is filed as functional, cell-based. The gist of the method: as §2
The nature of experiment [21]: Compound concentration required to reduce the cell proliferation of Wild type and drug-resistant KB subclones passaged in the presence of etoposide 7 uM by 50%. The class given is functional. To be noted: Homo sapiens. The gist of the method:
as §5

Another experiment has as its system 5637. Nature of the experiment: Antitumor activity against human bladder carcinoma 5637 cells. The class given is functional, cell-based. The gist of the method:
as §1

The test system of the next experiment is Raji. Nature of the experiment: Antitumor activity against human Burkitt lym phoma Raji cells. The class given is functional, cell-based. The gist of the method:
as §2

The subject of a further experiment is C8166. Nature of the experiment: Antitumor activity against […] human acute T-lymphoblastic leukemia C8166 cells. The class given is functional, cell-based. The gist of the method:
as §2

The subject of experiment [22] is CCRF-CEM. In words: Antitumor activity against human acute T-lymphoblastic leukemia CCRF-CEM cells. The class given is functional, cell-based. The gist of the method: as §2
The next experiment concerns DU-145. Nature of the experiment: Antitumor activity against human prostate carcinoma DU145 cells. The class given is functional, cell-based. The gist of the method:
as §1

The next experiment deals with HT-29. In words: Antitumor activity against human colon adenocarcinoma HT-29 cells. It is filed as functional, cell-based. The gist of the method:
as §1

In another experiment the test system is ACHN. In words: Antitumor activity against human renal adenocarcinoma ACHN cells. The class given is functional, cell-based. The gist of the method:
as §1

A short description of experiment [23]: Compound concentration required to reduce the cell proliferation of Wild type and Drug- resistant KB subclones passaged in the presence of doxorubicin 0.09 uM by 50%. The class given is functional. To be noted: Homo sapiens. The gist of the method: as §5
In a further experiment the test system is G-361. In words: Antitumor activity against human skin melanoma G-361 cells. The class given is functional, cell-based. The gist of the method:
as §1

Another experiment has as its system CRL-7065 cell line. Nature of the experiment: Antitumor activity against human foreskin fibroblasts CRL7065 cells. It is filed as functional, cell-based. The gist of the method: as §1
Another experiment deals with MOLT-4. In words: Antitumor activity against human acute T-lymphoblastic leukemia MOLT-4 cells. The class given is functional, cell-based.
The test system of a further experiment is IMR-32. In words: Antitumor activity against human neuroblastoma IMR32 cells. The class given is functional, cell-based. The gist of the method: as §1
The subject of experiment [24] is CCRF-SB. In words: Antitumor activity against human acute B-lymphoblastic leukemia CCRF-SB cells. It is filed as functional, cell-based. The gist of the method: as §2
For experiment [25], the system named is WIL2-NS. Nature of the experiment: Antitumor activity against human splenic B-lympho blastoid Wil2-NS cells. It is filed as functional, cell-based. The gist of the method:
as §2

Molecules are shown by their SMILES.

For `Nc1cc2nc3ccccc3oc-2cc1=O`, the IC50 in the experiment with HeLa [1] worked out at 2700 nM; with HEp-2 [2] it was 1800 nM; with CCRF-CEM [3], 2000 nM; with CCRF-SB [4] it was 1000 nM; in the experiment with MT4 [5], 1200 nM.

`O=c1ccc2nc3ccccc3oc-2c1`: the IC50 with CCRF-SB [6] was 9000 nM; in the experiment on HeLa [7] it was 13000 nM; in the experiment with CCRF-CEM [8], 19000 nM; in the experiment with MT4 [9] it was 11000 nM; in the experiment with HEp-2 [10] it was 14200 nM.

Turning to `O=c1cc2oc3ccccc3nc-2c2cccnc12`, the IC50 in the experiment on MCF7 came out at 230 nM; with HEp-2 [13], 40 nM; with SK-MEL-28, 210 nM; in [14] it was 60 nM; in the experiment on WIL2-NS [15] it was 50 nM; in experiment [16], 100 nM. Further, the IC50 in the experiment on MT4 [17] stood at 10 nM; with HepG2 it was 50 nM; in the experiment with SK-MES-1, 40 nM; in the experiment with HeLa [19], 200 nM; with MT4 [20], 10 nM; in experiment [21], 20 nM. Moreover, the IC50 in the experiment with 5637 came out at 10 nM; in the experiment on Raji it was 40 nM; in the experiment on C8166 it was 100 nM; in the experiment on CCRF-CEM [22], 10 nM; in the experiment on DU-145, 40 nM; in the experiment on HT-29, 250 nM. The IC50 is 10 nM in the experiment with ACHN; 40 nM in experiment [23]; 10 nM in the experiment with G-361; 500 nM in the experiment with CRL-7065 cell line; 40 nM in the experiment on MOLT-4; 10 nM in the experiment with IMR-32. In addition, in the experiment on CCRF-SB [24], the IC50 is 9 nM. The results for the CC50 in [11], in experiment [12] and in experiment [18] were 5000 nM, 40 nM and 30 nM, respectively.

In the case of `CC(=O)Nc1cc2nc3ccccc3oc-2cc1=O`, the IC50 in the experiment with CCRF-SB [6] is 3600 nM; in the experiment with HeLa [7], 8200 nM; in the experiment with CCRF-CEM [8], greater than 50000 nM; in the experiment with MT4 [9] it was 9500 nM; in the experiment with HEp-2 [10], 1400 nM.

Turning to `O=c1cc2sc3ccccc3nc-2c2cccnc12`, the IC50 was found to be 650 nM in the experiment with MCF7; 100 nM in the experiment on HEp-2 [13]; 810 nM in the experiment on SK-MEL-28; 80 nM in the experiment on MT4 [17]; 110 nM in the experiment with HepG2; 800 nM in the experiment with SK-MES-1. The concentration for half-maximal inhibition (IC50) was 600 nM in the experiment on HeLa [19]; 80 nM in the experiment on MT4 [20]; 150 nM in the experiment with 5637; 30 nM with Raji; 410 nM in the experiment on C8166; 70 nM with CCRF-CEM [22]. Besides, the IC50 was determined as 610 nM in the experiment on DU-145; 10000 nM in the experiment with HT-29; 1920 nM in the experiment with ACHN; 220 nM with G-361; 810 nM in the experiment with CRL-7065 cell line; 150 nM in the experiment with WIL2-NS [25]. The IC50 was determined as 140 nM in the experiment on MOLT-4, 530 nM with IMR-32 and 80 nM with CCRF-SB [24].
